# Reference: paper PMC6931396 (Journal of medicinal chemistry, 2019)
# Key:
# [1] = tested on: TOPFlash luciferase reporter (three wild-type Tcf4 binding sites) in β-catenin activated HEK293 cells; experiment: TOPFlash luciferase reporter assay; format: cell-based; conditions: 24 h
# How it was run: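 HEK293 cells were co-transfected with FuGENE 6, using 45 ng TOPFlash or FOPFlash reporter plus 135 ng pcDNA3.1-β-catenin. Cells were grown 24 h in DMEM with 10% FBS at 37 °C, then treated with test compound at various concentrations. After 24 h, luciferase activity was read by a dual-luciferase system, normalized, and compared with DMSO-treated cells. Triplicate; unpaired two-tailed t-test.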
# [2] = unless converted into the ester form; previous study; cited from earlier work
# [3] = target: T1, β-catenin/Tcf PPI (human β-catenin residues 138–781 / fluorescein-labeled human Tcf4 residues 7–51) (Homo sapiens, UniProt P35222); format: binding
# T1 sequence (P35222 138-781): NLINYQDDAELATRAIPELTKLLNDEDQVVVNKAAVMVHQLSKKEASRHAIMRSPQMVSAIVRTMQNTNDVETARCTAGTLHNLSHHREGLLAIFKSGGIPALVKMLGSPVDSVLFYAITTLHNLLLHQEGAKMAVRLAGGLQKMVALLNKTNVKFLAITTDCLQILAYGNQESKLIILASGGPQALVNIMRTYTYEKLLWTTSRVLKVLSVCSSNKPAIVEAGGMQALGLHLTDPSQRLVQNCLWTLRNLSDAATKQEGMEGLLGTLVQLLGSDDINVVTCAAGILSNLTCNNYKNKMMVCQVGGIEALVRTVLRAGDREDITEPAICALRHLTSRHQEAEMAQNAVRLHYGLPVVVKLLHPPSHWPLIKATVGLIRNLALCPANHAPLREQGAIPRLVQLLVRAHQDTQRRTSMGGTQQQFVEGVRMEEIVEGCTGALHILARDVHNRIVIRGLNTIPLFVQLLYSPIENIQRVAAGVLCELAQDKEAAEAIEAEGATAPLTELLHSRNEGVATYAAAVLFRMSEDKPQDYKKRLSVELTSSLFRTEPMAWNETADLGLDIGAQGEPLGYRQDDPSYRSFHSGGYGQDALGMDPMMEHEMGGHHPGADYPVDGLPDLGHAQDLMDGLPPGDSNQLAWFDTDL
# [4] = tested on: SW480 cells; experiment: HPLC–MS based cell bioavailability assay; format: in vitro ADME; conditions: for cell-bound concentration: 37 °C, 3 h incubation in 5 mL DMEM with 10% FBS, input concentration 25 μM
# [5] = tested on: TNBC MDA-MB-231 cells; experiment: Matrigel invasion assay; format: cell-based, human; conditions: 10 μM, 24 h
# [6] = tested on: β-catenin/E-cadherin PPI in HCT116 cells; experiment: Co-IP in HCT116 cells, β-catenin/E-cadherin; format: cell-based; conditions: concentrations sufficient to disrupt β-catenin/Tcf PPI
# [7] = tested on: β-catenin/APC PPI in HCT116 cells; experiment: Co-IP in HCT116 cells, β-catenin/APC; format: cell-based; conditions: concentrations sufficient to disrupt β-catenin/Tcf PPI
# [8] = tested on: β-catenin/Tcf PPI in HCT116 cells; experiment: Co-IP in HCT116 cells, β-catenin/Tcf; format: cell-based; conditions: HCT116 cells treated 24 h
# [9] = tested on: TNBC MDA-MB-231 cells; experiment: Scratch wound healing assay; format: cell-based, human; conditions: 10 μM, 10% serum, mitomycin 10 μg/mL, 14 h
# How it was run: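 Wounds were scraped with a sterile 200 µL pipette tip into ~70–80% confluent MDA-MB-231 monolayers. Cells were kept in DMEM with 10% FBS plus 10 µg/mL mitomycin to block proliferation, with test compound or vehicle (0.2% DMSO). Wounds were imaged immediately and at 14 h. […] Mean ± SD, n=3.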
smiles,measurement,setting,value
CCOC(=O)CC[C@H](NC(=O)[C@H](CC(=O)OCC)NC(=O)[C@H](Cc1ccc2ccccc2c1)NC(=O)c1cc2cc(OC)ccc2[nH]1)C(=O)OC [(Et)-15],TOPFlash luciferase activity,[1]; concentration of up to 200 μM,did not inhibit
COC(=O)[C@H](CCC(=O)O)NC(=O)[C@H](CC(=O)O)NC(=O)[C@H](Cc1ccc2ccccc2c1)NC(=O)Cc1cc2cc(Cl)ccc2[nH]1 [Compound 1],activity in cell-based assays,[2],almost inactive
COC(=O)[C@H](CCC(=O)O)NC(=O)[C@H](CC(=O)O)NC(=O)[C@H](Cc1ccc2ccccc2c1)NC(=O)Cc1c[nH]c2ccc(Cl)cc12 [Compound 2],inhibitory potency for β-catenin/Tcf PPI in words,[3],great loss of potency
COC(=O)[C@H](CCC(=O)O)NC(=O)[C@H](CC(=O)O)NC(=O)[C@H](Cc1ccc2ccccc2c1)NC(=O)Cc1c[nH]c2cc(Cl)ccc12 [Compound 3],inhibitory potency for β-catenin/Tcf PPI in words,[3],great loss of potency
COC(=O)[C@H](CCC(=O)O)NC(=O)[C@H](CC(=O)O)NC(=O)[C@H](Cc1ccc2ccccc2c1)NC(=O)c1cc2c(Cl)cc(Cl)cc2[nH]1 [Compound 19],potency improvement over 9,[3],~ 3 fold
"O=C(O)CC[C@H](NC(=O)[C@H](CC(=O)O)NC(=O)[C@H](Cc1ccc2ccccc2c1)NC(=O)c1cc2cc(Cl)ccc2[nH]1)C(=O)Nc1ccccc1 [Compound 21, (S)-4-((S)-3-Carboxy-2-((S)-2-(5-chloro-1H-indole-2-carboxamido)-3-(naphthalen-2-yl)propanamido)propanamido)-5-oxo-5-(phenylamino)pentanoic Acid]",potency improvement over 9,[3],3.4 fold
"O=C(O)CC[C@H](NC(=O)[C@H](Cc1nn[nH]n1)NC(=O)[C@H](Cc1ccc2ccccc2c1)NC(=O)c1cc2cc(Cl)ccc2[nH]1)C(=O)Nc1ccc(OC(F)(F)F)cc1 [Compound 53, (S)-4-((S)-2-((S)-2-(5-Chloro-1H-indole-2-carboxamido)-3-(naphthalen-2-yl)propanamido)-3-(2H-tetrazol-5-yl)propanamido)-5-oxo-5-((4-(trifluoromethoxy)phenyl)amino)pentanoic Acid]",cell-bound concentration,[4],0.17 nmol/million SW480 cells
"NC(=O)CC[C@H](NC(=O)[C@H](Cc1nn[nH]n1)NC(=O)[C@H](Cc1ccc2ccccc2c1)NC(=O)c1cc2cc(Cl)ccc2[nH]1)C(=O)Nc1ccc(OC(F)(F)F)cc1 [Compound 55, (S)-2-((S)-2-((S)-2-(5-Chloro-1H-indole-2-carboxamido)-3-(naphthalen-2-yl)propanamido)-3-(2H-tetrazol-5-yl)propanamido)-N^1-(4-(trifluoromethoxy)phenyl)pentanediamide]",TOPFlash luciferase activity,[1]; different concentrations,suppressed the TOPFlash luciferase activities in dose-dependent manners
"CCOC(=O)CC[C@H](NC(=O)[C@H](Cc1nn[nH]n1)NC(=O)[C@H](Cc1ccc2ccccc2c1)NC(=O)c1cc2cc(Cl)ccc2[nH]1)C(=O)Nc1ccc(OC(F)(F)F)cc1 [Compound 56, Ethyl (S)-4-((S)-2-((S)-2-(5-Chloro-1H-indole-2-carboxamido)-3-(naphthalen-2-yl)propanamido)-3-(2H-tetrazol-5-yl)-propanamido)-5-oxo-5-((4-(trifluoromethoxy)phenyl)amino)-pentanoate]",inhibition of TNBC cell invasion,[5],effectively inhibit
same,effect on β-catenin/E-cadherin PPI (co-IP),[6],had no effect
same,TOPFlash luciferase activity,[1]; different concentrations,suppressed the TOPFlash luciferase activities in dose-dependent manners
same,effect on β-catenin/APC PPI (co-IP),[7],had no effect
same,inhibition of β-catenin/Tcf PPI (co-IP),[8],dose-dependently inhibited
same,cell-bound concentration,[4],1.4 nmol/million SW480 cells
same,transformation into 53,[4]; 24 h incubation with SW480 cells in 5 mL DMEM with 10% FBS,did not transform into 53
same,inhibition of TNBC cell migration,[9],effectively inhibit
